# Screening results as filed in PubChem BioAssay.
# Most compounds without a hit are left out; they make up all but 3.1% or so of the library.
# Yeast lifespan up = compounds extending yeast replicative lifespan, primary screen, S. cerevisiae, OD615; 130,000 compounds, 0.68% hits; S. cerevisiae growth with nicotinamide; deaD strain in restrictive glucose medium; inhibition of the nicotinamide effect, % at 10 µM;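 active = inhibition above a set limit, placed 3 SD over the median of all compounds, cut at about 26% in these data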
#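 Assay system: DeaD-strain S. cerevisiae. Medium: CSMM-D glucose medium, restrictive. Reagent: nicotinamide, 1.5 mM, co-present with compound. Compound: 10 µM single point, 0.25% DMSO. Schedule: culture preincubation 4 h, compound exposure 48 h, both 30 °C. Detection: absorbance at 615 nm.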
# Insulin prom inh = inhibitors of insulin promoter-driven GFP, primary screen, imaging, TRM-6 cells, eGFP reporter, cell count; reporter expression induced with tamoxifen; inhibition, % at 2 µM; 130,000 compounds, 0.9% hits;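 active = inhibition above the mean plus 3 SD, with well images judged a real hit on visual review, cut at about 60% in these data, passing the limit was not always enough; inconclusive = inhibition over the cutoff but images rejected on review; inactive = inhibition not above the cutoff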
# Insulin prom up = insulin promoter activators in MIN6 cells, imaging, high-content screening, mouse beta cells. MIN6 insulin promoter-GFP reporter; active compounds read high. 190,000 compounds, 0.3% hits. z-score at 5 µM;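 active = z-score above 3 at 5 µM with at least 500 cells counted in the well; inconclusive = wells under 500 cells, flagged as cytotoxic or low count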
# RAM inhibit = inhibitors of the yeast RAM network, primary screen, dse1pr::URA3 reporter, 5-FOA selection; S. cerevisiae dse1pr::URA3 reporter, 5-FOA growth OD615, 2 d; analog-sensitive cbk1-as2 kinase mutant strain; inhibition, % at 50 µM; 190,000 compounds, 1.8% hits; AID 868, 2007;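 active = inhibition above a set limit, 3 SD over mean compound inhibition, cut at about 8.4% in these data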;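 also: inhibition rescues growth on 5-FOA so higher OD means more RAM inhibition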
# Yeast growth inh = growth inhibitors of yeast BB579 in restrictive medium, primary screen, yeast lifespan-shortening project, S. cerevisiae. 140,000 compounds, 0.51% hits. OD615, 48 h. inhibition, % at 10 µM;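 active = inhibition above a set limit, 3 SD over the mean compound inhibition, cut at about 44% in these data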
#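 Test system: Saccharomyces cerevisiae DeaD strain BB579, replicative lifespan model yeast | Buffer or medium: Restrictive CSMM-D medium | Doses: One dose, 10 µM compound with 0.25% DMSO | Incubation: 48 h exposure, 30 °C | Detection: Culture absorbance at 615 nm | Control set: Amphotericin B at 10 µg/mL as positive control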
# Hits are given with their value; - = inactive; ? = inconclusive; . = no result given.
SMILES,Yeast lifespan up,Insulin prom inh,Insulin prom up,RAM inhibit,Yeast growth inh
Cc1nc(=O)c(-c2ccccc2)c(C)n1CC1CCCO1 (configuration not stated),-,-,-,-,-
Cc1ccc(SC(c2ccc(C)cc2)C(Cn2cncn2)C(=O)c2ccccc2)cc1 (configuration not stated),-,-,-,11,-
Cc1cccc2cc(CN(CCCN(C)C)C(=S)NCCc3ccccc3)c(=O)[nH]c12,.,.,-,-,.
CCC(=O)Nc1ccc(C(=O)CSc2nc3ccccc3[nH]2)cc1,-,60,.,-,-
Cc1ccc(N=N/C(=C\O)C(=O)c2ccncc2)cc1,-,-,-,-,-
CC(C)C1OC(c2cccc(NC(=O)c3cccs3)c2)OCC1(C)C (configuration not stated),.,-,-,9.3,.
N/C(=N\OC(=O)c1ccc(Cl)cc1Cl)c1ccccc1,-,-,-,-,96
CCCCC1(C(=O)OCC)CC(CSC(=N)N)OC1=O (configuration not stated),.,.,-,-,.
O=C(CCCC(=O)N(CC(=O)NC1CCCC1)Cc1ccc(F)cc1)Nc1ccccn1,-,-,-,-,-
CCOC(=O)c1cnn(-c2nc(-c3ccccc3)cs2)c1C(F)(F)F,-,-,-,10.2,-
Cc1ccc(-n2ncc3c(=O)[nH]c(SCC(=O)N4CCN(c5ccccc5)CC4)nc32)cc1,.,-,.,-,-
CCC(C)(C)NC(=O)c1ccc(Sc2nncn2C)c([N+](=O)[O-])c1,-,-,-,-,-
Clc1ccccc1N/N=C/c1ccc2c(c1)OCO2,-,64,-,-,90
CCOC(=O)CSc1cc(-c2ccccc2)nc2ncnn12,.,.,-,.,.
COc1ccc(C2C=C(c3cccs3)Nc3nc(CCCO)nn32)cc1 (configuration not stated),-,-,5.8,-,-
N/C(=N\OC(=O)COc1ccc2ccccc2c1Br)c1ccccn1,.,.,-,9.1,.
COc1ccc(CN(CCC(c2ccc(F)cc2)C2CCOC(C)(C)C2)C(=O)c2ccco2)cc1 (configuration not stated),-,-,-,9.8,-
Cc1ccc(NC(=O)CSc2nnc(C3COc4ccccc4O3)o2)c(Cl)c1 (configuration not stated),.,.,-,-,.
Cc1ccc(NC2OC(CO)C(O)C(O)C2O)cc1 (configuration not stated),-,.,.,-,-
CCOC(=O)c1sc(NC(=S)NC(=O)c2ccccc2)c(C(=O)OCC)c1C,-,-,-,-,-
CC(C)(C)NC(=O)c1cccc(NC(=O)c2ccc(NC(=O)c3ccco3)cc2)c1,-,100.0,-,-,-
CCN(CC1COc2ccccc2O1)S(=O)(=O)c1ccc(C)cc1 (configuration not stated),-,-,-,-,-
COC(=O)c1cccc(S(=O)(=O)N(Cc2ccco2)Cc2cc3cc(OC)c(OC)cc3[nH]c2=O)c1,-,-,-,8.9,-
Cc1ccc(-c2ccc(C(=O)Nc3cccc(F)c3)o2)c2ccccc12,-,-,-,-,-
CCOC(=O)C1(Cc2ccccc2C(F)(F)F)CCN(CC2CC2)CC1,.,.,-,-,.
SMILES,Yeast lifespan up,Insulin prom inh,Insulin prom up,RAM inhibit,Yeast growth inh
COc1ccc(-c2nsc(SCC(=O)NCC3CCCO3)n2)cc1 (configuration not stated),.,-,-,-,.
COc1ccc(C(=O)OCCOc2ccccc2C(C)=O)c(O)c1,.,-,-,11,.
O=C(NC(=S)Nc1ccc(N2CCOCC2)cc1)c1cncc(Br)c1,-,67,-,-,-
Cc1ccc(/C=C/C(=O)NC2CCCCCCC2)o1,38,-,-,-,-
COc1ccccc1C(=O)NCc1ccc(-c2nc3ccccc3s2)cc1,-,.,-,9.1,-
CCCc1[nH]n(-c2ccc([N+](=O)[O-])cc2)c(=O)c1C=NCCc1ccc(OC)c(OC)c1,.,-,-,-,.
CN1C(=O)c2oc3ccccc3c(=O)c2C1c1ccccn1 (configuration not stated),31,-,-,-,-
CCCCN(CCCC)C(=S)N/N=C/c1c(C)[nH]n(-c2ccccc2)c1=O,-,.,-,-,78
O=S(=O)(Nc1ccc(O)c(Sc2nc3ccccc3s2)c1)c1ccc(F)cc1,-,-,-,8.9,-
O=C(COC(=O)c1ccc([N+](=O)[O-])s1)Nc1ccccc1,-,-,-,-,-
CCc1nnc(NC(=O)C2CCC(CNc3c(N4CCCCC4)c(=O)c3=O)CC2)s1 (configuration not stated),.,.,-,.,.
Cc1ccc2cc3c(N)c(C(=O)Nc4c(C)[nH]c(=O)[nH]c4=O)sc3nc2c1,-,.,.,9.5,-
CC1(C)OC(=O)N(CCC(=O)Nc2cccc(F)c2)C1(C)O (configuration not stated),.,-,-,-,.
Cc1ccc(-c2ccc(/C=N/O)o2)cc1[N+](=O)[O-],.,-,-,-,.
CCN(CC(=O)Nc1ccccc1OC)C(=O)COc1ccc2ccccc2c1,-,-,-,-,-
CN1CCN(C(=S)NC(=O)c2ccc(C(C)(C)C)cc2)CC1,-,66.7,-,-,-
O=C(NCCC(c1ccccc1)c1ccccc1)c1ccc(Br)o1,-,-,-,10,-
Cc1ccc(S(=O)(=O)N2CCC(=O)N(C(COCc3cccc(Cl)c3)C(C)C)CC2)cc1 (configuration not stated),-,-,-,8.6,-
O=C(Cc1nc2ccccc2[nH]c1=O)c1ccccc1,.,.,-,-,.
Cc1ccc(C2(C(F)(F)F)NC(=O)N3CCN=C3S2)cc1 (configuration not stated),-,-,-,-,-
CCN(Cc1cnn(C)c1)Cc1nc(C2(c3ccc(C)cc3)CCCC2)no1,.,.,-,-,.
CCc1c(C)c(C#N)c2nc3ccccc3n2c1-n1nc(C)cc1C,-,-,.,-,-
CCCC(=O)C1C(=O)CC(C)(C)C(c2cc(C)no2)C1=O (configuration not stated),56,-,-,-,-
CC(=O)NCC(=O)OC(C(=O)c1ccccc1)c1ccc(Cl)cc1 (configuration not stated),-,-,-,-,-
COc1ccccc1C(CC(=O)c1ccccc1)CC(=O)c1ccccc1,.,-,-,11,.
SMILES,Yeast lifespan up,Insulin prom inh,Insulin prom up,RAM inhibit,Yeast growth inh
COc1ccc(CNC(=O)CN(c2ccc(OC)cc2)S(=O)(=O)c2c(C)nn(C)c2C)cc1,-,-,-,-,-
Cc1cc(N)n2ncc(-c3ccccc3)c2n1,-,87,-,-,-
COCCNC(=S)N/N=C1\CC(C)CC(C)(C)C1 (configuration not stated),.,-,-,-,.
Cc1cc(C(=O)COC(=O)c2ccc(Br)o2)c(C)n1Cc1ccco1,.,.,-,10,.
Oc1c(Br)cc(Br)cc1/C=N/c1nc2c(s1)CCCC2,-,.,.,-,99
CSc1nc(-c2ccccc2)nn1S(=O)(=O)c1ccccc1,.,-,.,-,-
COc1ccc(OC)c(NC(=O)COC(=O)/C=C/c2ccccc2Cl)c1,-,.,-,10,-
O=c1cc(CN2CCN(S(=O)(=O)c3ccccc3)CC2)nc2sccn12,.,-,-,-,.
Cc1cc(-c2ccco2)c(C#N)c2nc3ccccc3n12,-,-,.,-,89
Cc1ncn(C23CC4CC(CC(C4)C2)C3)n1,-,-,-,-,-
C/C(=N\N1CCN(C2c3ccccc3-c3ccccc32)CC1)c1ccco1,-,-,-,-,-
CCSc1nnc(NC(=O)COc2cccc3ccccc23)s1,-,-,.,9.7,-
